Laboratory results reported in paper PMC9968502 (International Journal of Nanomedicine, 2023).
Converted amounts (≈) assume the structure as drawn. Values belong to the compound of their own block, whether it stands above or below them.

How the values were obtained:
[1] = Apparent solubility measurement in deionised water; format: physicochemical; conditions: 37 °C, thermodynamic from solid
In short: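 Excess crystalline test compound or its 1:10 solid dispersion was shaken in deionised water at 50 strokes/min and 37 °C for 24 h, then filtered (0.45 µm). Concentration was measured by HPLC: C18 column, 2% glacial acetic acid:methanol (23:77 v/v) at 1 mL/min, detection at 424 nm. Measured in triplicate.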

[2] = Dissolution test in pH 1.2 and pH 6.8 buffers with 0.2% Tween 80; format: physicochemical; conditions: 0.2% Tween 80, 37 °C
In short: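 Crystalline compound or solid dispersion, each equivalent to 2 mg test compound, was stirred at 50 rpm and 37 °C in 100 mL phosphate buffer (pH 1.2 or pH 6.8, each with 0.2% Tween 80). Samples were taken at 5, 10, 20, 30, 60, 120, 180, 240 and 300 min, with medium replaced at 37 °C. Samples were filtered (0.45 µm) and analysed by the 424 nm HPLC method.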

[3] = Particle size analysis of micelles by dynamic light scattering; format: physicochemical; conditions: in water, DLS
In short: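 Carrier glycoside alone or the solid dispersion powder was dispersed in deionised water and sonicated for 2 min. Volumetric size distribution was measured by dynamic light scattering, and the mean size was taken from 3 replicates.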

[4] = ref [19], cited from earlier work
[5] = above the CMC, previous studies; ref [16–18]; cited from earlier work

solubility at 24 h [1]: 0.25 µg/mL (≈ 0.679 µM)
CUR released ([2]; pH 1.2 buffer, in 300 min): 22%
Dissolution rate (in words) ([2]; pH 6.8 buffer): slow dissolution rate
Micelle size (diameter) [3]: ~ 154 nm
Compound: COc1cc(/C=C/C(=O)CC(=O)/C=C/c2ccc(O)c(OC)c2)ccc1O [CUR, Curcumin]

Compound: COc1cc(C2Oc3cc([C@H]4Oc5cc(O)cc(O)c5C(=O)[C@@H]4O)ccc3OC2CO)ccc1O (stereo partly drawn) [silybin]
Fold increment of silybin water solubility by Mog-V [4]: 2000 fold
Water solubility of silybin ([4]; silybin alone): 1 µg/mL
Water solubility of silybin with Mog-V ([4]; solid dispersion of silybin in Mog-V dissolved in water): 2000 µg/mL

Compound: α-Glucosyl Stevia [Stevia-G]
Aggregation number [5]: 12

Compound: α-Glycosyl Rutin [Rutin-G]
Aggregation number [5]: 4
